In ChEMBL document CHEMBL3352778, “HDX reveals unique fragment ligands for the vitamin D receptor” (Bioorg Med Chem Lett, 2014) one finds IC50 and Activity data, which are given here for 13 compounds.

pIC50: −log10 of the molar value. The source made the active and inactive calls. The rule behind the calls is not given here.

Assay [1] is described as follows: Antagonist activity at human full length Flag-tagged RXR/His-tagged VDR by Alphascreen assay. Put shortly: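 Antagonist-mode AlphaScreen assay: a non-secosteroidal VDR agonist was added to form the VDR/RXR/DRIP205 complex. Fragments were then added at 10 doses spanning 0.025–500 µM. Dissociation of the complex was quantified as loss of proximity signal on a multilabel reader, and dose–response curves were fitted.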
In general terms: In Alpha technology, singlet oxygen from a donor bead excites a nearby acceptor bead.

The species named for assay [2] is Homo sapiens. Put plainly: Agonist activity at human full length Flag-tagged RXR/His-tagged VDR assessed as ability to recruit coactivator DRIP205 up to 500 uM by Alphascreen assay. Put shortly:
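AlphaScreen proximity assay of the RXR–VDR complex run in agonist mode, i.e. without any added VDR agonist. Read-out is the proximity signal produced when coactivator peptide DRIP205 is recruited to the VDR–RXR complex. Fragments were tested at concentrations up to 500 µM.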

On to `Oc1coc(-c2ccccc2)c1`, for which, in assay [1], the pIC50 (commonly the negative decadic logarithm of the IC50, by convention in mol/L) was 4.85. Moreover, the outcome in assay [2] was inactive.
For `Nc1ccc2c(c1)N=C(O)CN2` the same measures were 5.27 and “inactive”.
`CCC1CCCCN1CC(=O)c1cccs1` (stereo unspecified): the pIC50 in assay [1] is 4.70. Further, the result in assay [2] was inactive.
On the same counts, the results for `Oc1csc2ccccc12` are 5.17 and “inactive”.
On the same counts, the results for `OC(c1ccc(-c2cccs2)cc1)(C(F)(F)F)C(F)(F)F` are 5.89 and “inactive”.
On to `Cn1c(=O)c2nc(-c3cccc(O)c3O)nnc2n(C)c1=O`, for which the pIC50 in assay [1] was 6.71. Further, the outcome in assay [2] was inactive.
In assay [1], `O=C1CCCC=C(Cl)N1c1ccccc1` gave a pIC50 of 5.16. In assay [2], the outcome was inactive.
On the same counts, the results for `O=C(O)/C=C(/c1ccccc1)c1cccs1` are 4.78 and “inactive”.
Regarding `CCn1c(O)cc(C)cc1=O`, in assay [1], the pIC50 was 6.00. Moreover, the result in assay [2] was inactive.
On to `O=C1CC=C(c2ccccc2)O1`, for which, in assay [1], the pIC50 was 3.36. In addition, the outcome in assay [2] was inactive.
The compound `Oc1cc(-c2ccc(Cl)cc2)no1` showed a pIC50 in assay [1] of 4.17. Moreover, the outcome in assay [2] was inactive.
In assay [1], `Oc1cnn(-c2ccccc2)c1Cl` had a pIC50 of 4.36. Also, the result in assay [2] was inactive.
On the same counts, the results for `O=C(O)C1CSC=C(c2ccccc2)N1` (stereo unspecified) are 5.56 and “inactive”.
